Several values for one entry are separate records, joined by “and”; a condition that tells them apart may be missing. Identical values can stand only once.

As a reminder, the IC50 is the concentration that gives 50% inhibition. Low values mean greater potency, high ones weaker potency. In general, inhibition refers to the drop in the measured response relative to a control, in per cent. Read a high inhibition as a response far below the control.

Assay [1] relates to Mycolicibacterium smegmatis. Put plainly: Antimycobacterial activity against Mycobacterium smegmatis after 24 hrs by MTT assay. The assay is classed as functional, organism-based. The procedure, abridged: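 MTT (1 mg/ml solution) was then added for a further 24 h, followed by DMF:20% SDS (1:2) solubilization and A570 reading. MIC is the lowest concentration blocking visible growth, and IC50 was fitted by non-linear regression. DMSO stocks were at 100× the top concentration. Isoniazid served as positive control.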
For orientation: Tetrazolium assays rely on reduction of a dye to a coloured formazan, in cell work by metabolically active cells.

Assay [2] concerns the target T1, Enoyl-[acyl-carrier-protein] reductase [NADH] (Mycobacterium tuberculosis) (UniProt P9WGR1).
T1 sequence (whole entry): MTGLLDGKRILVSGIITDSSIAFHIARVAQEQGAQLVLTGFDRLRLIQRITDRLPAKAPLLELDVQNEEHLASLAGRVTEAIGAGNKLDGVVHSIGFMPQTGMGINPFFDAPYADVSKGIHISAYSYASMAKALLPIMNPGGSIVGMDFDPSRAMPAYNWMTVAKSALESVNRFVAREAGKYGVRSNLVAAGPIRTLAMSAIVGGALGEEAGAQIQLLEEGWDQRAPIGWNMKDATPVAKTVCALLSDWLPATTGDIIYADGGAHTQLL
Put plainly: Inhibition of Mycobacterium tuberculosis InhA expressed in Escherichia coli at 100 uM after 5 mins. The procedure, abridged: (§1)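 Recombinant M. tuberculosis InhA, E. coli-expressed and purified, at 70 nM. Pre-incubated with compound for 5 min or 2 h in 30 mM PIPES, 150 mM NaCl, pH 6.8, 25 °C, with 0.5% final DMSO. The reaction was started with trans-2-decenoyl-CoA plus NADH and followed by NADH oxidation at 340 nm, 25 °C. Initial rates were compared with a ligand-free control, giving % inhibition. Run in triplicate.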

In assay [3] the test system is Mycobacterium tuberculosis. Put plainly: Antimycobacterial activity against Mycobacterium tuberculosis after 24 hrs by MTT assay. The assay is classed as functional, organism-based. The procedure, abridged:
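MTT was then added for a further 24 h, followed by DMF:20% SDS (1:2) solubilisation and A570 read-out. MIC was the lowest concentration stopping visible growth versus untreated bacilli. IC50 came from non-linear regression. DMSO stocks were at 100× the top concentration.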

Assay [4] concerns the target T1, Enoyl-[acyl-carrier-protein] reductase [NADH] (Mycobacterium tuberculosis). Put plainly: Inhibition of Mycobacterium tuberculosis InhA expressed in Escherichia coli at 10 uM after 2 hrs. The procedure, abridged: as §1
The target is the same in assay [5]. In words: Inhibition of Mycobacterium tuberculosis InhA expressed in Escherichia coli at 1 uM after 2 hrs.
Assay [6] shares this target. In words: Inhibition of Mycobacterium tuberculosis InhA expressed in Escherichia coli at 1 uM after 5 mins.
Assay [7] shares this target. Put plainly: Inhibition of Mycobacterium tuberculosis InhA expressed in Escherichia coli at 10 uM after 5 mins. The procedure, abridged: as §1
For assay [8] the target is unchanged. Put plainly: Inhibition of Mycobacterium tuberculosis InhA expressed in Escherichia coli at 100 uM after 2 hrs. The procedure, abridged:
as §1

Assay [9] has the same target. In words: Inhibition of Mycobacterium tuberculosis InhA expressed in Escherichia coli at 20 uM after 2 hrs. The procedure, abridged: as §1
The target is the same in assay [10]. In words: Inhibition of Mycobacterium tuberculosis InhA expressed in Escherichia coli at 20 uM after 5 mins. Put shortly: as §1
Setting [11] is: Mycolicibacterium smegmatis, 24 h.

As to `O=C1NC(O)(c2cccc(O)c2)c2ccncc21` (centres undefined), in assay [1] (setting [11]), the IC50 is 300 µM. In addition, the inhibition in [2] was found to be 17%.
In assay [1] (setting [11]), `C=CCOc1cccc(C2(O)NC(=O)c3cnccc32)c1` (centres undefined) displayed an IC50 of 1300 µM. In assay [2], the inhibition came out at 23%.
The corresponding values for `O=C1NC(O)(c2cccc(Br)c2)c2ccncc21` (centres undefined) are > 5000 µM and 20%.
As to `CCCCCCCCCCCCOc1cccc(C(=O)C2C=CN(CC(=O)OCC)C=C2C(N)=O)c1` (centres undefined), the inhibition in assay [2] amounted to 6%.
Regarding `CCCCCCCCCCCCc1cccc(C2(O)NC(=O)c3cnccc32)c1` (centres undefined), the IC50 in assay [1] worked out at 78 µM; in [1] (setting [11]) it was 47 µM; in assay [3], 9.8 µM. Further, in assay [2], the inhibition is 4%.
`CCCCCCCCCc1ccc(-c2cccc(C3(O)NC(=O)c4cnccc43)c2)cc1` (centres undefined) showed an IC50 in [1] (setting [11]) of 1800 µM. In assay [2], this compound yielded an inhibition of 17%.
Take `NC(=O)C1=CN([C@@H]2O[C@H](COP(=O)(O)OP(=O)(O)OC[C@H]3O[C@@H](n4cnc5c(N)ncnc54)[C@H](O)[C@@H]3O)[C@@H](O)[C@H]2O)C=C[C@@H]1C(=O)c1ccncc1`: the inhibition in assay [4] was found to be 97%; in [5], 87%; in [6], 67%; in assay [7], 92%.
As to `CCCCCCCCCCCCOc1cccc(C(=O)C2C=CN(CC(=O)OCCCO)C=C2C(N)=O)c1` (centres undefined), the inhibition in assay [2] is 3%.
`CCCCCCCCCCCCOc1cccc(C2(O)NC(=O)c3c[n+](CC(=O)OCCCO)ccc32)c1` (centres undefined) came in with an inhibition in assay [2] of 30%.
With `CCCCCCCCCCCCOc1cccc(C2(O)NC(=O)c3cnccc32)c1` (centres undefined), the IC50 in assay [1] was 68 µM and 156 µM; in [3] it was 156 µM. Also, the inhibition in assay [8] was 80%; in [2], 41%.
On to `CCCCCCCCc1cccc(C2(O)NC(=O)c3cnccc32)c1` (centres undefined), for which the IC50 in assay [1] was 4.5 µM and 19.5 µM; in assay [3], 19.5 µM. In assay [2], this compound gave an inhibition of 9%.
`CCCCCCCCCCCCc1cccc(C2(O)NC(=O)c3c[n+](CC(=O)OCC)ccc32)c1` (centres undefined): the inhibition turned out to be 28% in [9], 40% in assay [10], 19% in assay [7] and 91% in assay [2]. Also, the IC50 is 3.2 µM and 9.8 µM in assay [1]; 39 µM in [3].
Regarding `CCCCCCCCCCCCOc1cccc(C2(O)NC(=O)c3c[n+](CC(=O)OCC)ccc32)c1` (centres undefined), the inhibition in assay [2] amounted to 35%.
Regarding `CCCCCCCCCCCCc1cccc(C(=O)C2C=CN(CC(=O)OCC)C=C2C(N)=O)c1` (centres undefined), the concentration for half-maximal inhibition (IC50) stood at 9.8 µM in [1], 5.3 µM in assay [1] (setting [11]) and 9.8 µM in [3]. The inhibition in assay [7] came to 25%.
On to `NNC(=O)c1ccncc1` [ISONIAZID], for which the IC50 in [1] was 7.8 µM and 39 µM; in assay [3], < 0.3 µM.

The record behind these values is ChEMBL document CHEMBL1250492, “Development of isoniazid-NAD truncated adducts embedding a lipophilic fragment as potential bi-substrate InhA inhibitors and antimycobacterial agents” (Eur J Med Chem, 2010).
